From the array DNA melting data of Ke et al. (doi:10.1101/2024.01.08.574731) come the findings set out here.

Data set [1] in a line: melting temperature; fluorescence melt of hairpins on a sequencing array, two-state fit, raised by 9.35 °C to match UV melts. The conditions noted are these: sodium 0.088 M. In a few lines: (§1)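 Cy3 signals were normalised both to pre-quench Cy3 and to control constructs. They came from library hairpins carrying annealed Cy3 and quencher oligos on a sequenced MiSeq flow cell, imaged in 50 mM Na-HEPES pH 8.0, 25 mM NaCl, in 2.5 °C steps up to 60 °C. Bootstrapped two-state fits gave melting temperature and folding enthalpy, and four replicates were combined by inverse variance. Fitted temperatures were then raised by 9.35 °C to match UV melts.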

A short description of data set [2]: folding enthalpy; higher = less favourable; fluorescence melt of hairpins on a sequencing array, two-state fit. The conditions noted are these: sodium 0.088 M. In a few lines:
as §1

Take CGGCAACGGAAACGTCCG (((..(((....)))))): the Tm in data set [1] was 39.2 °C. The folding enthalpy in data set [2] is -13 kcal/mol.
The like results for CGGCACCGGAAACGGCCG (((..(((....)))))) were, in that order, 49.2 °C and -29.1 kcal/mol.
The like results for CGGCACGGAAACGTACCG (((.(((....))).))) were, in that order, 50.4 °C and -30.5 kcal/mol.
For CGGCCGGAAACGGCCCCG ((((((....)))..))), in data set [1], the Tm worked out at 35.4 °C. Besides, the folding enthalpy in data set [2] was -6 kcal/mol.
The like results for CGGCCGGAAACGGTACCG ((((((....)))..))) were, in that order, 43.1 °C and -18.4 kcal/mol.
Take CGGCCGGAAACGGTCCG ((((((....))).))): in data set [1], the Tm is 57.7 °C. For the same sequence, the folding enthalpy in data set [2] is -32 kcal/mol.
Taken in the same sequence, the figures for CGGCGCGGAAACGCTCCG (((.(((....))).))) were 56.5 °C and -33.7 kcal/mol.
Taken in the same sequence, the figures for CGGCGGCGGAAACGCCCG (((..(((....)))))) were 49.3 °C and -10.4 kcal/mol.
Taken in the same sequence, the figures for CGGCTCGGAAACGACCCG (((.(((....))).))) were 42.9 °C and -29.4 kcal/mol.
On to CGGCTCGGAAACGACCG (((.(((....)))))), for which the Tm in data set [1] was 50.9 °C. In data set [2], the folding enthalpy was -31.8 kcal/mol.
Taken in the same sequence, the figures for CGGGACGGAAACGTGCCG (((.(((....))).))) were 60.3 °C and -19.1 kcal/mol.
Turning to CGGGCGGAAACGCACCCG ((((((....)))..))), in data set [1], the Tm is 48.8 °C. For the same sequence, in data set [2], the folding enthalpy was -13.1 kcal/mol.
Taken in the same sequence, the figures for CGGGCGGAAACGCCTCCG ((((((....)))..))) were 36.1 °C and -8.08 kcal/mol.
With CGGGCGGAAACGCGACCG ((((((....)))..))), the Tm in data set [1] turned out to be 57.8 °C. In data set [2], the folding enthalpy was -30.5 kcal/mol.
Taken in the same sequence, the figures for CGGGCGGAAACGCGGCCG ((((((....)))..))) were 59.5 °C and -36 kcal/mol.
On to CGGGCGGAAACGCTACCG ((((((....)))..))), for which the Tm in data set [1] stood at 45.8 °C. Besides, in data set [2], the folding enthalpy was -24.3 kcal/mol.
On to CGGGCGGAAACGCTCCCG ((((((....)))..))), for which the Tm in data set [1] is 48.1 °C. In addition, the folding enthalpy in data set [2] is -14.7 kcal/mol.
As to CGGGCGGAAACGCTCCG ((((((....))).))), the Tm in data set [1] was 54.2 °C. Further, the folding enthalpy in data set [2] is -26.4 kcal/mol.
Taken in the same sequence, the figures for CGGGTCGGAAACGATCCG (((.(((....))).))) were 58 °C and -45.1 kcal/mol.
The like results for CGGTAACGGAAACGTCCG (((..(((....)))))) were, in that order, 37.9 °C and -24.6 kcal/mol.
Taken in the same sequence, the figures for CGGTACGGAAACGTTCCG (((.(((....))).))) were 49.8 °C and -32.4 kcal/mol.
For the sequence CGGTCCCGGAAACGGCCG (((..(((....)))))), in data set [1], the Tm came out at 41.3 °C. In addition, in data set [2], the folding enthalpy was -21.1 kcal/mol.
The like results for CGGTCCGGAAACGGTCCG (((.(((....))).))) were, in that order, 55.6 °C and -40.5 kcal/mol.
As to CGGTCGGAAACGACGCCG ((((((....)))..))), the Tm in data set [1] was 36.7 °C. For the same sequence, the folding enthalpy in data set [2] is -11.7 kcal/mol.
In the case of CGGTCGGAAACGAGACCG ((((((....)))..))), the Tm in data set [1] was found to be 49.9 °C. The folding enthalpy in data set [2] is -38.6 kcal/mol.
Taken in the same sequence, the figures for CGGTCGGAAACGATTCCG ((((((....)))..))) were 43.9 °C and -19.8 kcal/mol.
The like results for CGGTGCGGAAACGCTCCG (((.(((....))).))) were, in that order, 62 °C and -34.8 kcal/mol.
Taken in the same sequence, the figures for CGGTTCGGAAACGATCCG (((.(((....))).))) were 51 °C and -36 kcal/mol.
Turning to CGGTTGCGGAAACGCCCG (((..(((....)))))), the Tm in data set [1] turned out to be 46.5 °C. For the same sequence, the folding enthalpy in data set [2] was -22.3 kcal/mol.
Taken in the same sequence, the figures for CGGTTTCGGAAACGACCG (((..(((....)))))) were 38 °C and -17.1 kcal/mol.
